As a reminder, the IC50 is the concentration at which inhibition is half-maximal.

Activity calls are given as the source filed them. The calls are words filed in the database; no cut-off is given here.

Data set [1] addresses T1, Mitogen-activated protein kinase kinase kinase 5 (Homo sapiens) (UniProt Q99683).
T1 sequence (whole entry): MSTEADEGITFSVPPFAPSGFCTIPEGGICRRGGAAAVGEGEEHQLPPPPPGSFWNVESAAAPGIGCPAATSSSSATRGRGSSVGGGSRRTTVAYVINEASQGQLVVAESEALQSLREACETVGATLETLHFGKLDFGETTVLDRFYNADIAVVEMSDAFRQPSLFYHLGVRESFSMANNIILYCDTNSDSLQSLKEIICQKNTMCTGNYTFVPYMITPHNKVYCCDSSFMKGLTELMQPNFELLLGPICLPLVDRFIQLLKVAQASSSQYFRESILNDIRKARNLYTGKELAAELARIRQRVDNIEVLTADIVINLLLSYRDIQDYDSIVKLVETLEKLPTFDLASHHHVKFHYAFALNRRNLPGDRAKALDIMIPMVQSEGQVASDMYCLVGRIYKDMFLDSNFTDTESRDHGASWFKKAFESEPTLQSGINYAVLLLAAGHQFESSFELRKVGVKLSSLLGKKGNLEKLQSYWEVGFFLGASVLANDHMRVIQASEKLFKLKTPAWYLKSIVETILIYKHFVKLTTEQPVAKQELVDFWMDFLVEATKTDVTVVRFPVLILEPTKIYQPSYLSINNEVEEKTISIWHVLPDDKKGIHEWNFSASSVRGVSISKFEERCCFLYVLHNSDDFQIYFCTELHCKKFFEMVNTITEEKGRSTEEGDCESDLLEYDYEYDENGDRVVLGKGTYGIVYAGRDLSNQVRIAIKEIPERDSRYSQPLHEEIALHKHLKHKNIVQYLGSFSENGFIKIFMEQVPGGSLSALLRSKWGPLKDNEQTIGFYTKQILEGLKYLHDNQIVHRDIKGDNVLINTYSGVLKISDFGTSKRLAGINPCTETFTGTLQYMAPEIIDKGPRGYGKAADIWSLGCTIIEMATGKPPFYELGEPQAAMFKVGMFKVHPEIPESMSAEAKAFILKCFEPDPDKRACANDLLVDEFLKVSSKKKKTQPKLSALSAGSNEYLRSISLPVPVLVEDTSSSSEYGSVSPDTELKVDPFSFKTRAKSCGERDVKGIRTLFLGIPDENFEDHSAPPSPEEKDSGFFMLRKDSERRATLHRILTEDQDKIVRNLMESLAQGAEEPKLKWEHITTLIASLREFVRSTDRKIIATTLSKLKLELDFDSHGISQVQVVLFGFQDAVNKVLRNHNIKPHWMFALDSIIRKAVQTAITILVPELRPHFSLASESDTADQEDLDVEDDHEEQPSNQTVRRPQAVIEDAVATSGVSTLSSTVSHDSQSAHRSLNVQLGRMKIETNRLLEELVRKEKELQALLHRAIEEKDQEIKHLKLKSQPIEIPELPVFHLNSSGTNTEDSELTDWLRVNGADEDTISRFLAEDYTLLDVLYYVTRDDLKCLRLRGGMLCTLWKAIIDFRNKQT
Put plainly: Activation of ASK1 in human Mahlavu cells assessed as SAPK/JNK phosphorylation after 24 to 48 hrs by Western blot analysis. It is filed as cell-based. An outline of the steps: (§1)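 Cells were exposed to compound or DMSO control for 24 or 48 h. Lysates were loaded at […] protein per lane and immunoblotted with antibodies diluted 1:100 to 1:500 in 5% BSA-TBS-T. Targets were p-Akt (Ser473), Akt, p-GSK3-α/β (Ser21/9), GSK3-α/β, SAPK/JNK, p-SAPK/JNK (Thr183/Tyr185), PARP, p-β-catenin, β-catenin, cyclin D1, p-ASK1 (S83) and p-ASK1 (S966). Actin served as the loading control.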
Background: A western blot detects proteins with antibodies after separation by electrophoresis.

In data set [2] the test system is Huh-7. Briefly: Induction of apoptosis in human HuH7 cells assessed as nuclear condensation at 10 uM after 48 hrs by Hoechst 33258 staining-based immunofluorescence microscopy. It is filed as functional, cell-based. A digest of the protocol: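 Cells on coverslips were incubated overnight, then treated with 10 µM compound or DMSO for 48 h. They were washed in ice-cold PBS, fixed in cold methanol for 10 min, and stained with 1 µg/mL Hoechst 33258 for 5 min in the dark. Nuclei were examined by fluorescence microscopy with a 40x objective.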

Data set [3] concerns the target T1, Mitogen-activated protein kinase kinase kinase 5 (Homo sapiens). Briefly: Activation of ASK1 in human Mahlavu cells assessed as Ser966 phosphorylation after 24 to 48 hrs by Western blot analysis. It counts as cell-based. An outline of the steps:
as §1

In data set [4] the test system is Huh-7. Put plainly: Induction of oxidative stress in human HuH7 cells assessed as ROS accumulation at 10 uM after 48 hrs by DCFH-DA staining based fluorescence microscopy. It is filed as functional, cell-based. A digest of the protocol:
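Cells in 6-well dishes were treated with 10 µM compound or DMSO for 48 h. They were washed in PBS and stained for 15 min at 37°C in the dark with DCFH-DA solution (1 mM DCFH-DA, 10 mM glucose, 10 mM HEPES in PBS). After three PBS washes, cells were viewed by fluorescence microscopy. Selenium-deficient serum-free medium culture served as the positive control.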

In data set [5] the test system is Huh-7. Put plainly: Induction of cell cycle arrest in human HuH7 cells assessed as accumulation at subG1 phase at 10 uM after 24 to 48 hrs by propidium iodide staining based FACS analysis. It is filed as functional. An outline of the steps:
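Huh7 cells were seeded at 300,000 per 100-mm dish. After 24 h they were treated with 10 µM compound or DMSO for 24 h and 48 h. Cells were trypsinized, fixed in ice-cold 70% ethanol and stored at −20 °C. They were then stained with propidium iodide and cell-cycle distribution, including SubG1, was read by flow cytometry.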
(A flow cytometer gives signals particle by particle.)

The test system of data set [6] is Huh-7. Put plainly: Induction of oxidative stress in human HuH7 cells assessed as ROS accumulation at 10 uM after 48 hrs by flow cytometry analysis. It is filed as functional, cell-based. An outline of the steps:
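Huh7 and Mahlavu cells were treated after 24 h with 10 µM compound or DMSO for 48 h. Cells were then trypsinized and processed with a MUSE oxidative stress kit for flow cytometric counting of ROS-positive cells. Cells grown in selenium-deficient serum-free medium served as the positive control.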

The test system of data set [7] is MCF7. Briefly: Cytotoxicity against human MCF7 cells assessed as growth inhibition after 72 hrs by sulforhodamine B assay. It counts as functional, cell-based. Conditions: Homo sapiens, MCF7, 72 h; read-out: IC50. A digest of the protocol:
(§2)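 Cells were grown at 37°C, 5% CO2 in DMEM with 10% FBS. They were seeded at 1000–3000 cells/well, grown 24 h, then exposed to compound at 2.5–40 µM for 72 h. Cells were fixed in 10% TCA for 1 h at 4°C, stained with 0.4% SRB in 1% acetic acid for 10 min, and the dye solubilized in 10 mM Tris. Absorbance was read at 515 nm; runs were in triplicate; IC50 was calculated, with fits of R2 0.8–1 accepted.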
On the technique in general: In SRB staining, fixed cells bind dye roughly in proportion to their protein.

Data set [8] is described as follows: Cytotoxicity against human HCT116 cells assessed as growth inhibition after 72 hrs by sulforhodamine B assay. It is filed as functional, cell-based, HCT-116. Conditions: Homo sapiens, HCT-116, 72 h; read-out: IC50. An outline of the steps: as §2
The nature of data set [9]: Cytotoxicity against human Mahlavu cells assessed as growth inhibition after 72 hrs by sulforhodamine B assay. It is filed as functional, cell-based. Particulars: Homo sapiens, Mahlavu, 72 h; read-out: IC50. An outline of the steps: as §2
Data set [10] can be described thus: Effect on un-phosphorylated beta-catenin level in human HuH7 cells after 24 to 48 hrs by Western blot analysis. It is filed as ADME, cell-based. Particulars: huh-7. An outline of the steps:
as §1

A short description of data set [11]: Effect on un-phosphorylated beta-catenin level in human Mahlavu cells after 24 to 48 hrs by Western blot analysis. It counts as ADME, cell-based. An outline of the steps:
as §1

For the compound `COc1ccc(C2=Nn3c(nnc3C(C)c3ccc(CC(C)C)cc3)SC2)cc1` (configuration not stated), the outcome in [1], in data set [2], in [3], in data set [4], in data set [5] and in data set [6] was Active. The results for the IC50 in data set [7], in [8] and in [9] were 5.2 µM, 4.2 µM and 13.6 µM, respectively. Moreover, the Activity entry in [10] and in data set [11] was “Non-toxic” in each case.
Take `Cc1ccc(C2=Nn3c(nnc3C(C)c3ccc(CC(C)C)cc3)SC2)cc1` (configuration not stated): the result in [1], in data set [2], in [3], in data set [4], in data set [5] and in [6] was Active. Further, the results for the IC50 in data set [7], in [8] and in data set [9] were 6.3 µM, 4 µM and 8.5 µM, respectively. Further, the Activity entry in [10] and in data set [11] was “Non-toxic” throughout.

The record behind these values is ChEMBL document CHEMBL3751842, “Novel triazolothiadiazines act as potent anticancer agents in liver cancer cells through Akt and ASK-1 proteins” (Bioorg Med Chem, 2016).
